Assay outcomes (PubChem BioAssay)
Rows were chosen to be rich in hits. Some 2.9% of all compounds tested hit in one or more screens of this group.
FAS-TE inh: FAS thioesterase domain inhibitors, primary screen, biochemical, fluorescence intensity, uHTS; inhibition, % at 15 µM; Fatty acid synthase (Homo sapiens), P49327; AID 602261, 2012; 360,000 compounds, 0.67% hits; recombinant FAS-TE, OMFH fluorogenic substrate, fluorescence endpoint;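 active = compounds whose normalised, plate-corrected inhibition of enzyme fluorescence in the single-dose primary screen is 50% or more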
Target sequence (P49327 whole entry, looked up, the tested form may be a part): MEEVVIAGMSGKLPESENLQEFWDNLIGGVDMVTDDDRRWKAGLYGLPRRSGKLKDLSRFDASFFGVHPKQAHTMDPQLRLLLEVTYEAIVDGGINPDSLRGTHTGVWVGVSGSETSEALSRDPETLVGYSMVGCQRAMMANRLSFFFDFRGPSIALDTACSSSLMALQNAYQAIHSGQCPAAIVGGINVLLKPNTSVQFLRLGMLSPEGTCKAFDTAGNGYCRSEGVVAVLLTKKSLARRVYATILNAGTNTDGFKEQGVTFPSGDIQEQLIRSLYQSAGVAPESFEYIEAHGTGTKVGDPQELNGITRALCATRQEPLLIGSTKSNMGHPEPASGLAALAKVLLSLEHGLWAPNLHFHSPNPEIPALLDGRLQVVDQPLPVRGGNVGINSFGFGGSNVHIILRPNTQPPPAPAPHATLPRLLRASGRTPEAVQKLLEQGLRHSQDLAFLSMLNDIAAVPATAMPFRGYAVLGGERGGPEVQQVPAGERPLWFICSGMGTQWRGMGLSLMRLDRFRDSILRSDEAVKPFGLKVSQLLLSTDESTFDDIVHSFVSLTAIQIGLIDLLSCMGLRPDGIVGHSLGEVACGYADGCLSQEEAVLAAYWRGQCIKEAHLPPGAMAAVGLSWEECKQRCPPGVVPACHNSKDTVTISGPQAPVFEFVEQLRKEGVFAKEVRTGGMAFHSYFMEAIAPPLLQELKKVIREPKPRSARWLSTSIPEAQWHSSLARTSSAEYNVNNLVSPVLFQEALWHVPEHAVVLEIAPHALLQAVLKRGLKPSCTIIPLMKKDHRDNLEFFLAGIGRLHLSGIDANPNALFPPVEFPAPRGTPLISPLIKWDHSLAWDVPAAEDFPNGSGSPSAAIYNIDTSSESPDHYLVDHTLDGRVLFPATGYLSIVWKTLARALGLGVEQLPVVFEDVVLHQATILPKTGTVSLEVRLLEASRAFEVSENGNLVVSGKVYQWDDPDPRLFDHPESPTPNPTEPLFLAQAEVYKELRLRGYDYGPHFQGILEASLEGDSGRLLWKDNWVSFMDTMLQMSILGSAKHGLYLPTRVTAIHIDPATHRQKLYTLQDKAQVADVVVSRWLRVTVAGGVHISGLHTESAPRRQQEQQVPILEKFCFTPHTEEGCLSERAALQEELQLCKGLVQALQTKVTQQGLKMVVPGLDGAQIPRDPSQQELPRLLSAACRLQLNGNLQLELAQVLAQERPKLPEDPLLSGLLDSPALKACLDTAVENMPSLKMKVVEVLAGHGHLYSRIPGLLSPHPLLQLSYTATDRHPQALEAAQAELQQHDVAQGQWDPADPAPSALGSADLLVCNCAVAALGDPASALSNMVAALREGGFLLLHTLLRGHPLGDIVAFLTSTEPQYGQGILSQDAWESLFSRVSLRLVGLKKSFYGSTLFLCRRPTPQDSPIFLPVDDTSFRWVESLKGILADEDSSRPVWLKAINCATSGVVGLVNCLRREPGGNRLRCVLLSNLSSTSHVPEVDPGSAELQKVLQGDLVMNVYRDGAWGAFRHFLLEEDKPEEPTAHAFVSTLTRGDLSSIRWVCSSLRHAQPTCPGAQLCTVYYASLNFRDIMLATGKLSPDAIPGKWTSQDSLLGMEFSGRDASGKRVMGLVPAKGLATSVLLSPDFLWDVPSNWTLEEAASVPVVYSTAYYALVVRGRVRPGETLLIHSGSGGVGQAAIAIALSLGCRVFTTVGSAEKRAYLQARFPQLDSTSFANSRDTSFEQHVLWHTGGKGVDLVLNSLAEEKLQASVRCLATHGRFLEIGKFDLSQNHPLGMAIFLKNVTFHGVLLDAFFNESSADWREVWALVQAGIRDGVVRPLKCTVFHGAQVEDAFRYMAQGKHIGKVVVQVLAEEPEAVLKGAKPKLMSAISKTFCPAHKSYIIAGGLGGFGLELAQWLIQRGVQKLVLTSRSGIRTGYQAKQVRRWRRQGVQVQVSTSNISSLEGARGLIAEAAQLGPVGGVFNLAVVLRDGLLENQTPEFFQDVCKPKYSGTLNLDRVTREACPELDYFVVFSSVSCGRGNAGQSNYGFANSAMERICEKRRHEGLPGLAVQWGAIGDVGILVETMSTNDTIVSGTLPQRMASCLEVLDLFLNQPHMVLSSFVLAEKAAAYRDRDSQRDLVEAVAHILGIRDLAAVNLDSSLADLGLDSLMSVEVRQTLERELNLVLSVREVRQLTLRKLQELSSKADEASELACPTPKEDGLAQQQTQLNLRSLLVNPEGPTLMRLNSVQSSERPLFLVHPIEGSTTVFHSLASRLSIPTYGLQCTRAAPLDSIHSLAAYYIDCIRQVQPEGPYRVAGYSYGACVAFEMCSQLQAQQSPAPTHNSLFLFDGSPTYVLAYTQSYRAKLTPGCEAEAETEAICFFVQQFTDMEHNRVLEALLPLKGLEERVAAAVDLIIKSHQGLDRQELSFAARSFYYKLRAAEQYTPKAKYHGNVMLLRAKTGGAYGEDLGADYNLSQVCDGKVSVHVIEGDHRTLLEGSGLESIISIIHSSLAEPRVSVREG
Arrestin-AP2 inh: inhibitors of beta-arrestin/AP2 binding, primary screen, biochemical, GPCR trafficking, flow cytometry; beta-arrestin 1 C-terminal peptide binding to AP2 beta2-adaptin appendage (human); FITC-arrestin peptide / GST-AP2 beads; AP2 beta2 appendage carries R879A mutation; inhibition, % at 10 µM; 340,000 compounds, 0.31% hits;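 active = inhibition above a set limit, near 3 SD of compounds lacking own fluorescence, cut at about 54% in these data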
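Material – AP2 appendage R879A on GSH beads · Buffer or medium – PBS with 0.05% Tween 20 and 0.1% BSA · Probe or stimulus – fluorescein-tagged arrestin peptide at 50 nM final · Incubation – compound with beads 12 min RT, then probe 1 h RT · Detection – high-throughput flow cytometry of beads, ex 488, em 535 nm · Evaluation – percent response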
ADAM10 inh: human ADAM10 inhibitors, primary screen, biochemical, QFRET, HTS | Disintegrin and metalloproteinase domain-containing protein 10 (Homo sapiens), O14672 | 370,000 compounds, 0.62% hits | inhibition, % at 7 µM | recombinant ADAM10, EDANS/DABCYL FRET peptide cleavage, 3 h;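 active = inhibition above a per-campaign cutoff equal to the mean of compounds falling between control-based bounds plus 3 SD, cut at about 20% in these data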
ADAM17 inh: ADAM17 inhibitors, primary screen, biochemical, QFRET; inhibition, % at 6.95 µM; Disintegrin and metalloproteinase domain-containing protein 17 (Homo sapiens), P78536; recombinant ADAM17, EDANS/DABCYL FRET peptide cleavage; AID 720648, 2013; 370,000 compounds, 0.83% hits;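 active = inhibition above the mean of compounds lying between control limits plus 3 SD, set per campaign, cut at about 8.5% in these data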
NRP1-CendR mod: modulators of CendR peptide binding to NRP-1, primary screen, biochemical, fluorescence polarization, uHTS | FAM-RPARPAR peptide binding to NRP-1 | inhibition, % at 25 µM | 360,000 compounds, 0.85% hits | AID 602438, 2012;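 active = inhibition or corrected inhibition above about 18%, plus a signal ratio from 0.5 to 1.5, limit read from the data, passing the limit was not always enough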
CaV13 FRET inh: Disruptors of the CACNA1D IQ motif to Ca2+-dependent inactivation inhibitor domain association, primary screening, Förster resonance energy transfer in intact living …; HEK cells, CFP/YFP FRET ICDI-IQ, plate reader, 10 min; percent FRET-ratio fall versus neutral wells; inhibition, % at 12.3 µM; 340,000 compounds, 0.098% hits;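 active = mean replicate inhibition of at least 30% and at least 1% of replicates passing that level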
Large screens that a line does not name were inactive.

Nc1cc2nsnc2cc1Br	NRP1-CendR mod 40 (no result: CaV13 FRET inh)
COC(=O)c1ccccc1NC(=O)CSc1nc(N)cc(N)n1	none
O=C1NC(=O)/C(=C/c2ccco2)N1	NRP1-CendR mod 25.4
CC(C)C[C@@H](COc1ccccc1)N1CCN(CCc2ccccc2)CCC1=O	NRP1-CendR mod 36.4
Cc1nc(SCC(=O)NCC2CCCO2)c2c3c(sc2n1)CCCC3 (stereo not given)	NRP1-CendR mod 30
Nc1c(S(=O)(=O)O)cc(NC(=O)c2ccccc2)c2c1C(=O)c1ccccc1C2=O	NRP1-CendR mod 27 (no result: ADAM10 inh, ADAM17 inh, CaV13 FRET inh)
Cc1cc(-c2ccc(F)cc2)nc2cc(C(N)=O)nn12	NRP1-CendR mod 26
Nc1[nH]c(C(=O)c2ccccc2)c(-c2cccc3ccccc23)c1C(=O)c1ccc(Br)cc1	none (no result: FAS-TE inh, Arrestin-AP2 inh, NRP1-CendR mod)
COC(=O)c1ccccc1NC(=O)CSc1nc(C)cc(C)n1	NRP1-CendR mod 45
Cc1cc(C)cc(N(CC(=O)NC2CCC(C)CC2)S(=O)(=O)c2ccccc2)c1 (stereo not given)	none (no result: FAS-TE inh, Arrestin-AP2 inh, NRP1-CendR mod, CaV13 FRET inh)
CC1(C)CC(NC(=O)c2cc(S(=O)(=O)N3CCOCC3)c(Cl)cc2Cl)CC(C)(C)N1	none (no result: CaV13 FRET inh)
CCCCCc1c(-c2cccc(Cl)c2)ncn1CCc1ccccc1OC	NRP1-CendR mod 23 (no result: Arrestin-AP2 inh)
COC(=O)C[C@@H]1CC[C@H]2[C@H](COc3ccc(NC(=O)c4cccc(C(F)(F)F)c4)cc3C(=O)N2C)O1	none (no result: FAS-TE inh, Arrestin-AP2 inh, NRP1-CendR mod, CaV13 FRET inh)
COC(=O)[C@@]12CCCCN1[C@H](c1ccc(-c3ccc(Cl)c(Cl)c3)c(OC)c1)[C@@H]1C(=O)N(C)C(=O)[C@@H]12	none
Cc1[nH]c(=O)c(C#N)c(C)c1Cl	NRP1-CendR mod 26
C=CCn1c(NC(=O)c2ccccc2)nc2ccccc21	NRP1-CendR mod 26
COc1ccc(S(=O)(=O)N(C)C[C@H]2OCCCC[C@H](C)Oc3ccc(NC(=O)Nc4ccc(F)cc4)cc3C(=O)N([C@H](C)CO)C[C@H]2C)cc1	none (no result: Arrestin-AP2 inh)
Cc1ccc(Cl)cc1NC(=O)COC(=O)CN1C(=O)C2CCCCC2C1=O (stereo not given)	NRP1-CendR mod 26
O=C(Nc1nc2ncccn2c1-c1ccc(F)cc1)C1CC1	none (no result: FAS-TE inh, Arrestin-AP2 inh, NRP1-CendR mod, CaV13 FRET inh)
COc1ccc(C(=O)N(C)[C@H]2C[C@H]3c4[nH]c5cccc(-c6ccccc6)c5c4CCN3C[C@H]2[C@H](C)O)cc1	none (no result: FAS-TE inh, Arrestin-AP2 inh, NRP1-CendR mod, CaV13 FRET inh)
COc1ccc(C2CC(c3ccccc3)=NN2c2ccc(C(N)=O)cc2)cc1 (stereo not given)	CaV13 FRET inh 83
Cc1cccn2c(=O)c3cc(C(=O)NCC4CCCO4)c(=N)n(CC4CCCO4)c3nc12 (stereo not given)	CaV13 FRET inh 58
Cc1ccnc(Nc2cccnc2)n1	none (no result: Arrestin-AP2 inh)
C/C(=N\NC(=O)c1cc([N+](=O)[O-])cc([N+](=O)[O-])c1)c1ccco1	NRP1-CendR mod 25
COc1ccc(/C=C2\SC(=S)NC2=O)cc1OS(=O)(=O)c1ccc(NC(C)=O)cc1	none (no result: CaV13 FRET inh)
CS(=O)(=O)N1CCN(c2ccc([N+](=O)[O-])c(N3CCOCC3)c2)CC1	NRP1-CendR mod 28.2 (no result: CaV13 FRET inh)
Cc1cccn2c(=O)c3cc(C(=O)NCCN4CCOCC4)c(=N)n(Cc4ccc(F)cc4)c3nc12	CaV13 FRET inh 102
Cc1cccc(CCNC(=O)CSc2nc3c([nH]2)c(=O)n(C)c(=O)n3C)c1	none (no result: FAS-TE inh, Arrestin-AP2 inh, NRP1-CendR mod, CaV13 FRET inh)
CC(=O)c1c(C)[nH]c(C(=O)OCC(=O)NCc2cccs2)c1C	NRP1-CendR mod 21
O=C(Nc1ccc(Cl)c(C(F)(F)F)c1)[C@@H]1CC=C[C@@H]2CCN(C3CC3)C(=O)[C@@H]21	NRP1-CendR mod 24
CC1(c2nnc(Cc3ccccc3)o2)CC(c2cccc(Cl)c2)=NO1 (stereo not given)	NRP1-CendR mod 28
COc1cccc(/C=C/C(=O)OCC(=O)Nc2cc(C(F)(F)F)ccc2Cl)c1	NRP1-CendR mod 39
CCOC(=O)[C@]12CCCC=C1N(Cc1ccco1)C(=O)[C@H](CC(=O)N1CCSCC1)C2	NRP1-CendR mod 20.0 (no result: Arrestin-AP2 inh)
CC(=O)CC[C@@H]1CC[C@]2(CCCN(S(=O)(=O)C3CCCCC3)C2)O1	none (no result: FAS-TE inh, Arrestin-AP2 inh, NRP1-CendR mod, CaV13 FRET inh)
COC(=O)c1[nH]c2ccccc2c1Sc1ccccc1	none
CCCCOCCCNC(=O)C[C@@H]1C[C@@]2(C(=O)OCC)CCC=C2N(Cc2ccc3c(c2)OCO3)C1=O	none (no result: Arrestin-AP2 inh)
CC(C)CC(N)c1csc(Nc2cc(Oc3ccccc3)ncn2)n1 (stereo not given)	none (no result: Arrestin-AP2 inh)
CCCCN1CC(O)=C(c2nc3ccccc3[nH]2)C1=N	NRP1-CendR mod 22 (no result: CaV13 FRET inh)
COc1ccc(C(=O)N[C@H](C(=O)Nc2nc3c(s2)CCCC3)C(C)C)cc1	NRP1-CendR mod 26
CCOC(=O)C1CCN(C(=O)C2CCN(C(=O)c3ccc([N+](=O)[O-])cc3)CC2)CC1	NRP1-CendR mod 24 (no result: ADAM10 inh, ADAM17 inh, CaV13 FRET inh)
C[C@@H]1CN([C@H](C)CO)C(=O)CCCn2nncc2CO[C@@H]1CN(C)C(=O)CCC(F)(F)F	NRP1-CendR mod 27 (no result: Arrestin-AP2 inh)
COc1cccc(N2[C@@H](CC(C)=O)c3ccc(/C=C/C(C)=O)cc3S2(=O)=O)c1	NRP1-CendR mod 22
C=C(CN(C)C)C(=O)c1ccc(OC2OC(COC(C)=O)C(OC(C)=O)C(OC(C)=O)C2OC(C)=O)cc1 (stereo not given)	none
Cc1cccn2c(=O)c3cc(C(=O)NCCN4CCOCC4)c(=N)n(CCN4CCOCC4)c3nc12	none
COc1ccc(NC(=S)Nn2cnnc2)cc1OC	none
O=C(OCc1cc2ccccc2[nH]c1=O)c1ccncc1	NRP1-CendR mod 32
CN1c2ccc(Cl)cc2C(=O)NC1C1CC=CCC1 (stereo not given)	CaV13 FRET inh 44
C[C@@H]1CN([C@H](C)CO)C(=O)CCCn2nncc2CO[C@H]1CN(C)S(=O)(=O)c1cn(C)cn1	NRP1-CendR mod 27 (no result: Arrestin-AP2 inh)
Cc1ccc(N2CC(C(=O)Nc3cc(C(F)(F)F)ccc3N3CCCC3)CC2=O)cc1 (stereo not given)	none
CCCCOc1ccc(CSCCN=C(N)N)cc1	NRP1-CendR mod 40
CC(O)C(NC=C1C(=O)OC(C)(C)OC1=O)C(=O)O (stereo not given)	NRP1-CendR mod 29
O=C(Nc1ccccc1C(F)(F)F)OC1CCC12CCC(c1ccccc1)CC2 (stereo not given)	none (no result: FAS-TE inh, Arrestin-AP2 inh, NRP1-CendR mod, CaV13 FRET inh)
COc1cc(C2c3[nH]c4ccccc4c3CC3COC(=O)N32)cc(OC)c1O (stereo not given)	none
NCCCNc1nc(N)c([N+](=O)[O-])c(NC2CCCCC2)n1	none
CN1CCCc2cc3c(C(F)(F)F)cc(=O)oc3nc21	NRP1-CendR mod 38
Cc1ccc(N=C2SC(C(=O)Nc3ccc(OC(F)(F)F)cc3)C(N)=C2C(=O)Nc2c(C)cc(C)cc2C)cc1 (stereo not given)	ADAM10 inh 27, ADAM17 inh 14
C#CCN(C(=O)c1cc(COc2ccc(C)c(C)c2)on1)C1CCCCC1	none
C[C@@]12C(=O)N(c3ccc(C(F)(F)F)cc3)C(=O)N1[C@@H]1c3ccccc3OC[C@@H]1[C@H]2c1ccccc1	NRP1-CendR mod 27.6 (no result: ADAM10 inh, ADAM17 inh, CaV13 FRET inh)
CC[C@]12c3[nH]c4ccc(OC)cc4c3CCN1C(=O)C(CC(=O)NCC13CC4CC(CC(C4)C1)C3)C[C@@H]2C(=O)N1CCN(C(=O)c2ccco2)CC1 (stereo not given in full)	none (no result: ADAM10 inh, ADAM17 inh, CaV13 FRET inh)
CCn1c(Cn2nnc(-c3ccccc3)n2)nnc1SCC(=O)N1CCOCC1	none
